Experimental findings from ChEMBL document CHEMBL2434865, “The influence of positional isomerism on G-quadruplex binding and anti-proliferative activity of tetra-substituted naphthalene diimide compounds” (Bioorg Med Chem, 2013) are described below.

pIC50: −log10 of the molar value.

For assay [1], the system named is PANC-1. Put plainly: Cytotoxicity against human PANC1 cells after 96 hrs by SRB assay. Conditions: PANC-1, 96 h. It counts as functional, cell-based. The method in brief:
(§1)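 For A549, MCF7, MIA PaCa2 (DMEM with 2 mM glutamine and 10% FCS) and PANC1 (same DMEM), 1000–4000 cells per well were seeded and left 24 h. Compound was added over a concentration range for 96 h at 37 °C in 5% CO2. Cells were fixed with 10% TCA (30 min, 4 °C) and stained with 0.4% SRB in 1% acetic acid for 15 min. Dye was dissolved in 10 mM Tris and read at A540. IC50 was interpolated as the level giving 50% absorbance loss versus untreated cells.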
On the technique in general: The SRB assay estimates cell density from bound dye.

In another assay the test system is A549. Put plainly: Cytotoxicity against human A549 cells after 96 hrs by SRB assay. The assay is classed as functional, cell-based. The settings on record: A549, 96 h. The method, boiled down: as §1
Assay [2] is filed under the species Homo sapiens. Put plainly: Binding affinity to human HSP90A 5'-FAM-GGGCCAAAGGGAAGGGGTGGG-TAMRA-3' at 1 uM after 3 hrs by HT-FRET assay. The method, boiled down: (§2)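 Oligonucleotides were diluted from 50 µM stock to 400 nM in 60 mM potassium cacodylate pH 7.4, annealed at 95 °C for 10 min, then cooled to RT over 3 h. Ligand came from a 10 mM aqueous stock, was diluted to twice the final level in buffer and mixed 1:1 with DNA, in triplicate. FAM excitation was 450–495 nm and emission 515–545 nm, read every 0.5 °C from 30–100 °C with a 30 s hold. Tm is the first-derivative maximum of the smoothed, normalized curve; ΔTm is relative to DNA without ligand.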

Assay [3] is filed under the species Homo sapiens. As to the kind of experiment: Binding affinity to human T-loop 5'-FAM-TATAGCTATATTTTTTTATAGCTATATAMRA-3' at 1 uM after 3 hrs by HT-FRET assay. The method, boiled down:
as §2

Another assay relates to WI-38. Put plainly: Cytotoxicity against human WI38 cells after 96 hrs by SRB assay. The assay is classed as cell-based. Conditions: WI-38, 96 h. The method in brief: (§3)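 Monolayer cultures were kept at 37 °C in humidified 5% CO2. Media were RPMI 1640 with 2 mM glutamine, 10% FCS and 1 mM pyruvate for 786-O, and MEM with 2 mM glutamine, 1% amino acids and 10% FCS for WI-38. Cells were exposed to compound over a concentration range for 96 h. Cells were fixed with TCA, stained with SRB, dissolved in 10 mM Tris and read at 540 nm. Values were normalized to untreated controls, and IC50 was interpolated as 50% absorbance reduction.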

The species entered for assay [4] is Homo sapiens. As to the kind of experiment: Binding affinity to human HSP90B 5'-FAM-GGGCGGGCCAAAGGGAAGGGG-TAMRA-3' at 1 uM after 3 hrs by HT-FRET assay. The method in brief: as §2
Assay [5] is filed under the species Homo sapiens. Put plainly: Binding affinity to human HSP90B 5'-FAM-GGGCGGGCCAAAGGGAAGGGG-TAMRA-3' at 2 uM after 3 hrs by HT-FRET assay. The method, boiled down: as §2
The species entered for assay [6] is Homo sapiens. As to the kind of experiment: Binding affinity to human telomeric quadruplex 5'-FAM-GGGTTAGGGTTAGGGTTAGGG-TAMRA-3' at 1 uM after 3 hrs by HT-FRET assay. The method, boiled down:
as §2

Assay [7] is filed under the species Homo sapiens. As to the kind of experiment: Binding affinity to human T-loop 5'-FAM-TATAGCTATATTTTTTTATAGCTATATAMRA-3' at 2 uM after 3 hrs by HT-FRET assay. The method, boiled down:
as §2

The species named for assay [8] is Homo sapiens. Put plainly: Binding affinity to human HSP90A 5'-FAM-GGGCCAAAGGGAAGGGGTGGG-TAMRA-3' at 2 uM after 3 hrs by HT-FRET assay. The method, boiled down:
as §2

For another assay, the system named is MIA PaCa-2. Put plainly: Cytotoxicity against human MIAPaCa2 cells after 96 hrs by SRB assay. It counts as functional, cell-based. The settings on record: MIA PaCa-2, 96 h. The method, boiled down:
as §1

The next assay deals with MCF7. As to the kind of experiment: Cytotoxicity against human MCF7 cells after 96 hrs by SRB assay. It counts as functional, cell-based. Conditions: MCF7, 96 h. The method in brief:
as §1

The nature of assay [9]: Cytotoxicity against human RCC4 cells after 96 hrs by SRB assay. The assay is classed as functional, cell-based. The settings on record: RCC4, 96 h.
Assay [10] is described as follows: Cytotoxicity against human 786-O cells after 96 hrs by SRB assay. It counts as functional, cell-based. Conditions: 786-0, 96 h. The method in brief:
as §3

Assay [11] is filed under the species Homo sapiens. As to the kind of experiment: Binding affinity to human telomeric quadruplex 5'-FAM-GGGTTAGGGTTAGGGTTAGGG-TAMRA-3' at 2 uM after 3 hrs by HT-FRET assay. The method, boiled down:
as §2

Assay [12] concerns PANC-1. Put plainly: Ratio of IC50 for human MIAPaCa2 cells to IC50 for human PANC1 cells. The assay is classed as functional.

As a reminder, the pIC50 is −log10 of the IC50, conventionally taken in molar units. Read a high pIC50 as a small IC50. A word on the ΔTm: it is the change in melting temperature against a reference sample. Consider `CN1CCN(CCN2C(=O)c3cc(NCCCN4CCOCC4)c4c5c(cc(NCCCN6CCOCC6)c(c35)C2=O)C(=O)N(CCN2CCN(C)CC2)C4=O)CC1`, for which the pIC50 in the assay with PANC-1 [1] is 8.30; with A549, 7.70; in the assay on WI-38, 6.74; in the assay with MIA PaCa-2, 8.30; with MCF7 it was 7.68; in [9], 6.52. In [10], this compound had a negative-log IC50 (pIC50) of 6.80. The ΔTm in the assay listed under Homo sapiens [2] amounted to 33 °C; in the assay filed under Homo sapiens [3], 2 °C; in the assay listed under Homo sapiens [4], 28 °C; in the assay listed under Homo sapiens [5], 32 °C; in the assay filed under Homo sapiens [6], 26 °C; in the assay filed under Homo sapiens [7] it was 8 °C. Besides, the thermal shift (ΔTm) was found to be 36 °C in the assay filed under Homo sapiens [8] and 31 °C in the assay listed under Homo sapiens [11].

With `CN1CCN(CCCNc2cc3c4c(c(NCCCN5CCN(C)CC5)cc5c4c2C(=O)N(CCCN2CCOCC2)C5=O)C(=O)N(CCCN2CCOCC2)C3=O)CC1`, the negative logarithm of the IC50 (pIC50) in the assay on PANC-1 [1] is 8.52. Also, the “Ratio IC50” value in the assay on PANC-1 [12] worked out at 5.

For the compound `COCCCNc1cc2c3c(c(NCCCOC)cc4c3c1C(=O)N(CCCN1CCN(C)CC1)C4=O)C(=O)N(CCCN1CCN(C)CC1)C2=O`, the pIC50 in the assay with PANC-1 [1] is 5.60; in the assay on A549, 5.24; with WI-38, < 4.60; in the assay with MIA PaCa-2 it was 5.15; with MCF7, 4.76; in assay [9], 5.12. The same compound gave a pIC50 in assay [10] of 4.79. Further, the ΔTm is 22 °C in the assay listed under Homo sapiens [2]; 0 °C in the assay listed under Homo sapiens [3]; 22 °C in the assay listed under Homo sapiens [4]; 26 °C in the assay filed under Homo sapiens [5]; < 2 °C in the assay listed under Homo sapiens [6]; 0 °C in the assay filed under Homo sapiens [7]. Moreover, the shift in melting temperature (ΔTm) was found to be 24 °C in the assay listed under Homo sapiens [8] and 16 °C in the assay listed under Homo sapiens [11].

Take `CN1CCN(CCCN2C(=O)c3cc(NC[C@@H]4CCCO4)c4c5c(cc(NC[C@H]6CCCO6)c(c35)C2=O)C(=O)N(CCCN2CCN(C)CC2)C4=O)CC1`: the pIC50 in the assay on PANC-1 [1] was 5.82; in the assay with A549, 6.80; in the assay on WI-38, 5.64; in the assay on MIA PaCa-2 it was 7.02; with MCF7, 6.25; in assay [9], 5.52. This compound also had a pIC50 in [10] of 6.41. For the same compound, the ΔTm in the assay filed under Homo sapiens [2] was 21 °C; in the assay listed under Homo sapiens [3] it was 0 °C; in the assay filed under Homo sapiens [4] it was 13 °C; in the assay filed under Homo sapiens [5] it was 17 °C; in the assay filed under Homo sapiens [6] it was < 2 °C; in the assay filed under Homo sapiens [7], 0 °C. In addition, the thermal shift (ΔTm) came to 23 °C in the assay filed under Homo sapiens [8] and 15 °C in the assay filed under Homo sapiens [11].

With `CN1CCN(CCCN2C(=O)c3cc(NCC4CCOCC4)c4c5c(cc(NCC6CCOCC6)c(c35)C2=O)C(=O)N(CCCN2CCN(C)CC2)C4=O)CC1`, the negative-log IC50 (pIC50) is 5.96 in the assay on PANC-1 [1]; 6.34 in the assay on A549; 5.55 with WI-38; 6.86 in the assay with MIA PaCa-2; 6.29 with MCF7; 5.66 in assay [9]. In addition, in [10], the pIC50 is 6.54. In addition, the shift in melting temperature (ΔTm) is 2 °C in the assay filed under Homo sapiens [2]; 0 °C in the assay filed under Homo sapiens [3]; 3 °C in the assay listed under Homo sapiens [4]; 23 °C in the assay listed under Homo sapiens [5]; < 2 °C in the assay listed under Homo sapiens [6]; 0 °C in the assay filed under Homo sapiens [7]. In addition, the values for the ΔTm in the assay listed under Homo sapiens [8] and in the assay listed under Homo sapiens [11] were 27 °C and 22 °C, respectively.

On to `CN1CCN(CCCN2C(=O)c3cc(NCCCN4CCOCC4)c4c5c(cc(NCCCN6CCOCC6)c(c35)C2=O)C(=O)N(CCCN2CCN(C)CC2)C4=O)CC1`, for which the negative-log IC50 (pIC50) with PANC-1 [1] was 8.70; in the assay on A549, 8.15; with WI-38, 6.52; in the assay with MIA PaCa-2 it was 7.30; with MCF7, 7.85; in [9] it was 6.21. In assay [10], this compound gave a pIC50 of 6.36. In addition, the ΔTm in the assay filed under Homo sapiens [2] came out at 34 °C; in the assay filed under Homo sapiens [3] it was 5 °C; in the assay filed under Homo sapiens [4], 30 °C; in the assay listed under Homo sapiens [5] it was 34 °C; in the assay listed under Homo sapiens [6] it was 29 °C; in the assay filed under Homo sapiens [7] it was 9 °C. Moreover, the ΔTm in the assay filed under Homo sapiens [8] turned out to be 36 °C; in the assay filed under Homo sapiens [11], 34 °C.
